Laboratory results reported in ChEMBL document CHEMBL3098105, “7,7'-Diazaindirubin--a small molecule inhibitor of casein kinase 2 in vitro and in cells” (Bioorg Med Chem, 2014).
Active and inactive are the calls of the source. No cut-off for these calls is given here.

Key:
MDA-MB-231 = assay: Antiproliferative activity against human MDA-MB-231 cells after 3 days by sulforhodamine B assay; type: functional; details: MDA-MB-231, 72 h
How it was run: (§1)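 Tested in the NCI 60 cell line panel. GI50 is the concentration giving 50% inhibition of cell growth, and values are the mean of two series of tests.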

[1] = target: Tyrosine-protein kinase FRK (Homo sapiens) (UniProt P42685); assay: Inhibition of human PTK5 assessed as residual activity at 1 uM relative to control
Tyrosine-protein kinase FRK (Homo sapiens), sequence (P42685 whole entry): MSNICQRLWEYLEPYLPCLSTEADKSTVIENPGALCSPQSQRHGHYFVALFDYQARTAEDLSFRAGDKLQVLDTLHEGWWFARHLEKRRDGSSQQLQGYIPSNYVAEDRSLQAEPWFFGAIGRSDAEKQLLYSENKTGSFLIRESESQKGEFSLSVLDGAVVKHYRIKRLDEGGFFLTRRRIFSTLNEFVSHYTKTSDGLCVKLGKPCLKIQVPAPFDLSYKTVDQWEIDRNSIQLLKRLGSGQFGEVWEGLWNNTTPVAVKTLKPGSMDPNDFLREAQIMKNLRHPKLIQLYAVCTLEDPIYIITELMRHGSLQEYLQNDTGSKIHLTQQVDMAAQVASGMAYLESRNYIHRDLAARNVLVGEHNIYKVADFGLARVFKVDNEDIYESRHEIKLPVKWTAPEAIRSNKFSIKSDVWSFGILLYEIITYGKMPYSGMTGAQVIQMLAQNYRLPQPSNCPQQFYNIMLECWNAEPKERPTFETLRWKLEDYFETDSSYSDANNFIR

[2] = target: Glycogen synthase kinase-3 alpha (Homo sapiens) (UniProt P49840); assay: Inhibition of human GSK3alpha assessed as residual activity at 1 uM relative to control
Glycogen synthase kinase-3 alpha (Homo sapiens), sequence (P49840 2-483 limits assumed): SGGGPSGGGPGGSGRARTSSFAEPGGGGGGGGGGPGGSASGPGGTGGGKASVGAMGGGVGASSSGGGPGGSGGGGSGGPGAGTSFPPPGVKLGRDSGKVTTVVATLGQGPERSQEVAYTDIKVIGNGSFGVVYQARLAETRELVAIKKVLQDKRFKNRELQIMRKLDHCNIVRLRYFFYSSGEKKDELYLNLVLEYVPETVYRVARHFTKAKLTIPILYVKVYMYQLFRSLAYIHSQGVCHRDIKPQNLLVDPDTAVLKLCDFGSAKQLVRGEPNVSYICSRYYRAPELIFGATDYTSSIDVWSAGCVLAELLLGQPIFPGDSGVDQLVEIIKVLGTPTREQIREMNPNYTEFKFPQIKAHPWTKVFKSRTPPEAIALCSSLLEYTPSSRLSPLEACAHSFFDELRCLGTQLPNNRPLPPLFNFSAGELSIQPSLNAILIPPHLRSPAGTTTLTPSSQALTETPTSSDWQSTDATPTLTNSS

[3] = target: G protein-coupled receptor kinase 5 (Homo sapiens) (UniProt P34947); assay: Inhibition of human GRK5 assessed as residual activity at 1 uM relative to control
[4] = target: Serine/threonine-protein kinase VRK2 (Homo sapiens) (UniProt Q86Y07); assay: Inhibition of human VRK2 assessed as residual activity at 1 uM relative to control
Serine/threonine-protein kinase VRK2 (Homo sapiens), sequence (Q86Y07 whole entry): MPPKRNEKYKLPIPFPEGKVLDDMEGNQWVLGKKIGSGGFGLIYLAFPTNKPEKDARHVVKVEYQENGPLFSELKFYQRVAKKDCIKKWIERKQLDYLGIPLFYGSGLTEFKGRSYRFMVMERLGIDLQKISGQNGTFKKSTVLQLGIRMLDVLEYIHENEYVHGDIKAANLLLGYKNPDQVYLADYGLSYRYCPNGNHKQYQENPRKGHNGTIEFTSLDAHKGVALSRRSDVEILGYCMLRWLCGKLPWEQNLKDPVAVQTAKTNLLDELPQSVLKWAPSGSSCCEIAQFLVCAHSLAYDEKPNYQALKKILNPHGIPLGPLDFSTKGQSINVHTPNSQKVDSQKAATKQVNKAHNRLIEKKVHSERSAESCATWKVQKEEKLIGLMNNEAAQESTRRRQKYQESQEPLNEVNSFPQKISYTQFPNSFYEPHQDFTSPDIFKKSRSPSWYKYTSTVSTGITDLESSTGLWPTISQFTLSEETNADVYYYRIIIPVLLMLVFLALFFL

[5] = target: Epidermal growth factor receptor (Homo sapiens) (UniProt P00533); assay: Inhibition of EGF-R (unknown origin) assessed as residual activity at 1 uM relative to control
Epidermal growth factor receptor (Homo sapiens), sequence (P00533 whole entry): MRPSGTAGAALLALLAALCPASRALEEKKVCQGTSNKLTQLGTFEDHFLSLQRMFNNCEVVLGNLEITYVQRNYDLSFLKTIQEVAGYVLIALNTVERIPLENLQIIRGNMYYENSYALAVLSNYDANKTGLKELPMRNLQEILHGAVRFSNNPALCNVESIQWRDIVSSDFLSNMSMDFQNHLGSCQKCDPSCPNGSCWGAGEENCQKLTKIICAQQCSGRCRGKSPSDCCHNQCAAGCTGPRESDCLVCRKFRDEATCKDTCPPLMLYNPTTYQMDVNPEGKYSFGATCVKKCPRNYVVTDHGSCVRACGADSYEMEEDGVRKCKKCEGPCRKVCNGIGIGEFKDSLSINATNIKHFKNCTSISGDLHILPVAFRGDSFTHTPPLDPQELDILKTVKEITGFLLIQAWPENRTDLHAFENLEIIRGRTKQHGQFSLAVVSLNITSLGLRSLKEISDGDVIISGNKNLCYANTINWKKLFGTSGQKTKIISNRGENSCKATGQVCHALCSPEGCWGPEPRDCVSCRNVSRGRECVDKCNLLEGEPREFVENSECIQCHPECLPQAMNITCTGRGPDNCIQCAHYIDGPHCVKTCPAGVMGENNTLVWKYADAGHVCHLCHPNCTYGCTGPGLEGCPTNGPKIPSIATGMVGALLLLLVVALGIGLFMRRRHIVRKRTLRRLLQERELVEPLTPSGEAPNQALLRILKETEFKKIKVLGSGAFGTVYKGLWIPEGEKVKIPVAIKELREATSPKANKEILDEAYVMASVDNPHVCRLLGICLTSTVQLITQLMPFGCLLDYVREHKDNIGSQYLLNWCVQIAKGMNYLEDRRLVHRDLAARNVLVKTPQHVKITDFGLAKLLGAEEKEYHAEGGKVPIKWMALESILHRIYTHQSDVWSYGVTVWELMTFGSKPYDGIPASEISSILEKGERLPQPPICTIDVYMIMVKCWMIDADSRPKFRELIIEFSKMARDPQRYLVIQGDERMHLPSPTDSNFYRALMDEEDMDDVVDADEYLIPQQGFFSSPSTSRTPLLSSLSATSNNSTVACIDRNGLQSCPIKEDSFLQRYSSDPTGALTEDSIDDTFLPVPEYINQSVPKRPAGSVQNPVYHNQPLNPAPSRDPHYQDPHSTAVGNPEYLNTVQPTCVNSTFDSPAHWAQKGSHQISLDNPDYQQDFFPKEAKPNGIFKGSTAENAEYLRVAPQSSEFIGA

[6] = target: Calcium/calmodulin-dependent protein kinase type II subunit gamma (Homo sapiens) (UniProt Q13555); assay: Inhibition of human CaMK2gamma assessed as residual activity at 1 uM relative to control
[7] = target: Proto-oncogene tyrosine-protein kinase receptor Ret (Homo sapiens) (UniProt P07949); assay: Inhibition of human Ret assessed as residual activity at 1 uM relative to control
[8] = target: Dual specificity protein kinase CLK2 (Homo sapiens) (UniProt P49760); assay: Inhibition of human CLK2 assessed as residual activity at 1 uM relative to control
[9] = target: Dual specificity tyrosine-phosphorylation-regulated kinase 2 (Homo sapiens) (UniProt Q92630); assay: Inhibition of human DYRK2 assessed as residual activity at 1 uM relative to control
SF-268 = assay: Antiproliferative activity against human SF268 cells after 3 days by sulforhodamine B assay; type: functional; details: SF-268, 72 h; how it was run: as §1
Homo sapiens = species: Homo sapiens; assay: Inhibition of S6K (unknown origin) assessed as residual activity at 10 uM relative to control
[10] = target: T1, Muscle, skeletal receptor tyrosine-protein kinase (Homo sapiens) (UniProt O15146); assay: Inhibition of MUSK (unknown origin) assessed as residual activity at 1 uM relative to control
T1 sequence (whole entry): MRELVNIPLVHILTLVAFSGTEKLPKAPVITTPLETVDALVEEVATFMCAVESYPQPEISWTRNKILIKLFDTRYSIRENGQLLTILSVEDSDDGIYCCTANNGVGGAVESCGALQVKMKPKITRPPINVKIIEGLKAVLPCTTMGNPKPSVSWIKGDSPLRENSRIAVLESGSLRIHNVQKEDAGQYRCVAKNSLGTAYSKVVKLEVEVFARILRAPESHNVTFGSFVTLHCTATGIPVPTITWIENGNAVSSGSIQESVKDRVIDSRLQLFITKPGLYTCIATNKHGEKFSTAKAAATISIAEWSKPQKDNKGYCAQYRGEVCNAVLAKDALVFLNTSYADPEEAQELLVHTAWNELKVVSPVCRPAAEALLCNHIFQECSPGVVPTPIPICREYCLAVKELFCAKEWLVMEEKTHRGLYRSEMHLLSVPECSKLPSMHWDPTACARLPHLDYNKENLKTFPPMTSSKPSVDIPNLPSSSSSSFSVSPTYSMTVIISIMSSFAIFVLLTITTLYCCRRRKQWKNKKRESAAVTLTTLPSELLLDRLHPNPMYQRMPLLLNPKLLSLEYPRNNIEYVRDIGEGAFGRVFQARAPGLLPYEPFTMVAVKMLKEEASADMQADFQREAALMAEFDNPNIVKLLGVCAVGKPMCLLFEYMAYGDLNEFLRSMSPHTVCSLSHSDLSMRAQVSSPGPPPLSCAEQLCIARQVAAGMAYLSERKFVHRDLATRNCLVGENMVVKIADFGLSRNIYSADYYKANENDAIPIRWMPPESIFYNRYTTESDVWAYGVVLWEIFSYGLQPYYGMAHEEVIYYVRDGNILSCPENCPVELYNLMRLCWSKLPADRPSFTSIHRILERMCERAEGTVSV

[11] = target: Cyclin-dependent kinase 2/cyclin E1 (Homo sapiens) (UniProt P24864+P24941); assay: Inhibition of CDK2/CycE (unknown origin) assessed as residual activity at 10 uM relative to control; type: protein-complex assay
A549 = assay: Antiproliferative activity against human A549 cells after 3 days by sulforhodamine B assay; type: functional; details: A549, 72 h; how it was run: as §1
[12] = target: Serine/threonine-protein kinase PLK3 (Homo sapiens) (UniProt Q9H4B4); assay: Inhibition of human Plk3 assessed as residual activity at 1 uM relative to control
[13] = target: Homeodomain-interacting protein kinase 3 (Homo sapiens) (UniProt Q9H422); assay: Inhibition of human HIPK3 assessed as residual activity at 1 uM relative to control
[14] = target: Inhibitor of nuclear factor kappa-B kinase subunit alpha (Homo sapiens) (UniProt O15111); assay: Inhibition of human IKKalpha assessed as residual activity at 1 uM relative to control
K562 = assay: Antiproliferative activity against human K562 cells after 3 days by sulforhodamine B assay; type: functional; details: K562, 72 h; how it was run: as §1
MCF7 = assay: Cell cycle arrest in human MCF7 cells assessed as accumulation at S phase at 0.5 uM after 24 hrs using propidium iodide staining by FACS analysis (reference value: 18.59%); type: functional
[15] = target: Receptor-interacting serine/threonine-protein kinase 2 (Homo sapiens) (UniProt O43353); assay: Inhibition of human RIPK2 assessed as residual activity at 1 uM relative to control
[16] = target: Proto-oncogene tyrosine-protein kinase ROS (Homo sapiens) (UniProt P08922); assay: Inhibition of human Ros assessed as residual activity at 1 uM relative to control
Proto-oncogene tyrosine-protein kinase ROS (Homo sapiens), sequence (P08922 whole entry): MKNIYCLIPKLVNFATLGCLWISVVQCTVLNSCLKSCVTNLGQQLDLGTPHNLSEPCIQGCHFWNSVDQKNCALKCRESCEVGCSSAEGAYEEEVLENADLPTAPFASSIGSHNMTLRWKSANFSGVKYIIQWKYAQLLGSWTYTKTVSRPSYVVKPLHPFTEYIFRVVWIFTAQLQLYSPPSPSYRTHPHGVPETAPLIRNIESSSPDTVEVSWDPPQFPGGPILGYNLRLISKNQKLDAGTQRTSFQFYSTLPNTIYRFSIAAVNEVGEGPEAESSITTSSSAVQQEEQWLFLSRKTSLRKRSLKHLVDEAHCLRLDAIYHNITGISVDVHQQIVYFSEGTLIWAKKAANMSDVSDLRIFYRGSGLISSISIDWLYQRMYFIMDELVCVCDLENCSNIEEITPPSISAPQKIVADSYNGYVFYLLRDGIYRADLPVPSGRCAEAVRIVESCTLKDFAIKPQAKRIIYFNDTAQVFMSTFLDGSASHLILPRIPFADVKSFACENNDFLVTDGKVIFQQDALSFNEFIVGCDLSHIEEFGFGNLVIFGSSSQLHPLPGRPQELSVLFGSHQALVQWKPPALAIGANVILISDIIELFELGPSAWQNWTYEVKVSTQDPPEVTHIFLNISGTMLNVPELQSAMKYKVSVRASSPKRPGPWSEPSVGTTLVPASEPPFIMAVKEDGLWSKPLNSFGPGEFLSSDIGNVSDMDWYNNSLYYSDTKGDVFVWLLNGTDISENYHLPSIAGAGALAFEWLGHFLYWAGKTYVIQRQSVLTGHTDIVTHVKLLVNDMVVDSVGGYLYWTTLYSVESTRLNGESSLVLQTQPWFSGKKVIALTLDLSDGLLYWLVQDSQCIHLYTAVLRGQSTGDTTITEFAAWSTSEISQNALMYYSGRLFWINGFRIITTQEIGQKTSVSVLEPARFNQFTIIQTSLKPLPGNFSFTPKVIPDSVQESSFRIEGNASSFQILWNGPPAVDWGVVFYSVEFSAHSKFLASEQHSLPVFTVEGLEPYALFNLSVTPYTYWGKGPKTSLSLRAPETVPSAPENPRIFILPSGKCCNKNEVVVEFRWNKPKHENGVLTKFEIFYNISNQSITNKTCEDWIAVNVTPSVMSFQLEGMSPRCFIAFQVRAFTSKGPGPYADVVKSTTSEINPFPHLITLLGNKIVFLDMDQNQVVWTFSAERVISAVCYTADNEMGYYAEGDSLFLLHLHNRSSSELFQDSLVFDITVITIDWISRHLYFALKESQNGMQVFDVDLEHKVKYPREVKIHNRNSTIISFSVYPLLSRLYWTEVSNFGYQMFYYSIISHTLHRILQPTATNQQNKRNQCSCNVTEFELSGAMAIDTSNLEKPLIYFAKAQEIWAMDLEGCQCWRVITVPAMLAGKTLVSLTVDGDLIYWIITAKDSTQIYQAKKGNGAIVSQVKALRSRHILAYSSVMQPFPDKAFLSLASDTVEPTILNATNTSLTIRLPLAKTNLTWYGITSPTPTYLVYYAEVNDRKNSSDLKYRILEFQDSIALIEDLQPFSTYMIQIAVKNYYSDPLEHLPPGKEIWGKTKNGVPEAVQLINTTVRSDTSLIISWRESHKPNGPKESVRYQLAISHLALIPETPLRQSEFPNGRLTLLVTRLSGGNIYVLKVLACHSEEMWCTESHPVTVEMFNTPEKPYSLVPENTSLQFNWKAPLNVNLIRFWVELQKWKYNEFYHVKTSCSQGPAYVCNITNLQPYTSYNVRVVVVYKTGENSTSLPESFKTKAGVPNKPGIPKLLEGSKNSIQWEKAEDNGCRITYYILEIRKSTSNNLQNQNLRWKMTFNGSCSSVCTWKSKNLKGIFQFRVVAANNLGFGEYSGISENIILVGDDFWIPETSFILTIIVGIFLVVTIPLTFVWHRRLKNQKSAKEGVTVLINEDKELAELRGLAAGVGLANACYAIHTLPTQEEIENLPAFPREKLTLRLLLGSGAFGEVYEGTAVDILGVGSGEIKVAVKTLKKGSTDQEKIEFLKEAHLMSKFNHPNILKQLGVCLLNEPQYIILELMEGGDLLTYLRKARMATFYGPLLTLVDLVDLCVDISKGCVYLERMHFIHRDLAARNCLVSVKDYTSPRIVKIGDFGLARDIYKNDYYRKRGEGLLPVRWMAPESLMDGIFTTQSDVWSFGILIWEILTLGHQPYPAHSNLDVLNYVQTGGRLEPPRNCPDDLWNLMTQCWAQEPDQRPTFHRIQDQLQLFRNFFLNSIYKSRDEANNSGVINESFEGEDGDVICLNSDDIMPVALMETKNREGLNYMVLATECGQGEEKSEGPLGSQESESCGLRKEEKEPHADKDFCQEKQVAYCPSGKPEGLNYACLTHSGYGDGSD

[17] = target: Ribosomal protein S6 kinase alpha-2 (Homo sapiens) (UniProt Q15349); assay: Inhibition of human Rsk3 assessed as residual activity at 1 uM relative to control
[18] = target: Casein kinase II (Homo sapiens) (UniProt P67870+P68400+P19784); assay: Inhibition of CK2 in human MCF7 cells assessed as reduction of Akt phosphorylation at S473 at 1 uM after 30 mins by Western blot analysis; type: cell-based
How it was run: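 MCF7 cells were grown at 37 °C and 5% CO2 in DMEM with 10% heat-inactivated FBS and penicillin/streptomycin. Cells were exposed to 1 µM for the indicated times, with DMSO as the untreated control. Extracts were made in urea lysis buffer, and 20–40 µg protein was run on 10% SDS–PAGE. Blots were probed with primary antibodies (1:1000, overnight, 4 °C) and read by ECL, with β-actin as loading control.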

SN12C = assay: Antiproliferative activity against human SN12C cells after 3 days by sulforhodamine B assay; type: functional; details: 72 h

## O=C1Nc2ncccc2/C1=C1/Nc2ncccc2C1=O
MDA-MB-231
  GI50: 1.7 µM
[1]
  Activity: 92%
[2]
  Activity: 68%
[3]
  Activity: 99%
[4]
  Activity: 110%
[5]
  Activity: 89%
[6]
  Activity: 103%
[7]
  Activity: 107%
[8]
  Activity: 81%
[9]
  Activity: 107%
SF-268
  GI50: 1.62 µM
Homo sapiens
  Activity: 99%
[10]
  Activity: 95%
[11]
  Activity: 77%
A549
  GI50: 0.236 µM
[12]
  Activity: 104%
[13]
  Activity: 94%
[14]
  Activity: 99%
K562
  GI50: 2.26 µM
MCF7
  Activity: 17.48%
[15]
  Activity: 85%
[16]
  Activity: 102%
[17]
  Activity: 72%
[18]
  inhibition: Active
SN12C
  GI50: 1.41 µM
